Measured values taken from ChEMBL document CHEMBL1153060, “Part 1: Structure-Activity Relationship (SAR) investigations of fused pyrazoles as potent, selective and orally available inhibitors of p38alpha mitogen-activated protein kinase” (Bioorg Med Chem Lett, 2009).
≈ marks a conversion by molar mass, not a printed value.

Columns and labels:
[1] = target: Mitogen-activated protein kinase 14 (Homo sapiens, UniProt Q16539); test: Inhibition of human recombinant p38alpha assessed as phosphorylation of ATF2 by scintillation proximity assay
Chain of Mitogen-activated protein kinase 14 (Q16539 whole entry): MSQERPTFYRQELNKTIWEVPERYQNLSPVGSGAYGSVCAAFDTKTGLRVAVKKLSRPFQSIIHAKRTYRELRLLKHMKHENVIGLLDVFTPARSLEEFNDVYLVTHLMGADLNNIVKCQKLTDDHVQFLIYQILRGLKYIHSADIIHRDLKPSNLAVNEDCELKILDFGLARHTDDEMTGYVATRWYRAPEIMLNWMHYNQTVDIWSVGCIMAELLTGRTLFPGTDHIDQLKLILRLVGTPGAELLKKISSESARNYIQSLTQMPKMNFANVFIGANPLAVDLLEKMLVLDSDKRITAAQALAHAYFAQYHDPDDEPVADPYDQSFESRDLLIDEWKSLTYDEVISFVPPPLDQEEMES

THP-1 = test: Inhibition of LPS-induced TNFalpha release in human THP1 cells after 3 hrs; format: functional, cell-based; conditions: THP-1, 3 h
In short: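 THP1 cell line challenged with LPS, with TNFα secretion as read-out. IC50 is the mean of at least three independent dose–response curves, or of two where flagged.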

Blood = test: Inhibition of TNF-alpha-stimulated IL8 production in human whole blood incubated for 1 hr before TNFalpha challenge measured after 16 to 18 hrs; format: functional, tissue-based
In short: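 Human whole blood diluted to 50% and stimulated with TNFα, with IL-8 secretion as read-out. IC50 is the mean of at least three independent dose–response curves, or of two where flagged.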

[2] = Solubility in 0.01N HCl; format: physicochemical
[3] = Solubility in phosphate buffered saline; format: physicochemical
[4] = Solubility in simulated intestinal fluid; format: physicochemical
[5] = Clearance in Sprague-Dawley rat at 2 mg/kg, iv; format: ADME, organism-based; set-up: dose 2 mg/kg, route intravenous; conditions: in vivo
In short: (§1)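 Male Sprague–Dawley rats given 2.0 mg/kg iv (in DMSO) or 2.0 mg/kg po. Values are the mean of three rats. Reported parameters are CL, Vdss, t1/2, AUC(0-inf) and oral F.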

[6] = Volume of distribution at steady state in Sprague-Dawley rat at 2 mg/kg, iv; format: ADME, organism-based; set-up: dose 2 mg/kg, route intravenous; conditions: in vivo, read-out: Vdss; in short: as §1
[7] = Half life in Sprague-Dawley rat at 2 mg/kg, iv; format: ADME, organism-based; set-up: dose 2 mg/kg, route intravenous; conditions: in vivo; in short: as §1
[8] = AUC (0 to infinity) in Sprague-Dawley rat at 2 mg/kg, po; format: ADME, organism-based; set-up: time infinity, dose 2 mg/kg, route oral; conditions: plasma; in short: as §1
[9] = Oral bioavailability in Sprague-Dawley rat at 2 mg/kg; format: ADME, organism-based; conditions: in vivo; in short: as §1
Cytochrome P450 2C9 = Cytochrome P450 2C9 (Homo sapiens, UniProt P11712); test: Inhibition of CYP2C9; format: ADME
Chain of Cytochrome P450 2C9 (P11712 whole entry): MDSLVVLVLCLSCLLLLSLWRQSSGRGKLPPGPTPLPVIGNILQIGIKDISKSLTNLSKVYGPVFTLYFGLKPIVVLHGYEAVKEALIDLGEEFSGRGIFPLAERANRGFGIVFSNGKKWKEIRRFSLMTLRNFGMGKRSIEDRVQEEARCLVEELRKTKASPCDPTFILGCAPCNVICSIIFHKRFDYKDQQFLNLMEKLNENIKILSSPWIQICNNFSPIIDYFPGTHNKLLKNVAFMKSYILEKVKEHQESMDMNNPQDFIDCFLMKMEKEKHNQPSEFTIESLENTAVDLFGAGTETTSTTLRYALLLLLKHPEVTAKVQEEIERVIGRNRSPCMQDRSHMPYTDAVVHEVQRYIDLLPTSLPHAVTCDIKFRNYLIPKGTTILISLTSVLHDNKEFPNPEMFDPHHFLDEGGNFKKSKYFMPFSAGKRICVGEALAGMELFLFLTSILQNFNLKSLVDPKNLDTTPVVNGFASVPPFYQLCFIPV

Cytochrome P450 2C19 = Cytochrome P450 2C19 (Homo sapiens, UniProt P33261); test: Inhibition of CYP2C19; format: ADME
Chain of Cytochrome P450 2C19 (P33261 whole entry): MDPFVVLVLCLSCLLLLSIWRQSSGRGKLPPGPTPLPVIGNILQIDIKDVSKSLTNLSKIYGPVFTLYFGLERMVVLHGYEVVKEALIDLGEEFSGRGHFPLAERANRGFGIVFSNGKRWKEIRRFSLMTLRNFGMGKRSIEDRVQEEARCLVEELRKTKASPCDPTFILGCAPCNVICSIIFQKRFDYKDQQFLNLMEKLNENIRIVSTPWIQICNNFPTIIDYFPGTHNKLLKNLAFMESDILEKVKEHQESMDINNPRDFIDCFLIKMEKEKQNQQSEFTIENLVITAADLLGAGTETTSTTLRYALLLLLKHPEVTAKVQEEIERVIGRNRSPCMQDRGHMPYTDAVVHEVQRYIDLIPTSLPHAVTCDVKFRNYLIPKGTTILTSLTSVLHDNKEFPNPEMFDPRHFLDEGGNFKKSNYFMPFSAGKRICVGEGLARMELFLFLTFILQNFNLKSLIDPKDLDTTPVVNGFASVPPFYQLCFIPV

Cytochrome P450 2D6 = Cytochrome P450 2D6 (Homo sapiens, UniProt P10635); test: Inhibition of CYP2D6; format: ADME
Chain of Cytochrome P450 2D6 (P10635 whole entry): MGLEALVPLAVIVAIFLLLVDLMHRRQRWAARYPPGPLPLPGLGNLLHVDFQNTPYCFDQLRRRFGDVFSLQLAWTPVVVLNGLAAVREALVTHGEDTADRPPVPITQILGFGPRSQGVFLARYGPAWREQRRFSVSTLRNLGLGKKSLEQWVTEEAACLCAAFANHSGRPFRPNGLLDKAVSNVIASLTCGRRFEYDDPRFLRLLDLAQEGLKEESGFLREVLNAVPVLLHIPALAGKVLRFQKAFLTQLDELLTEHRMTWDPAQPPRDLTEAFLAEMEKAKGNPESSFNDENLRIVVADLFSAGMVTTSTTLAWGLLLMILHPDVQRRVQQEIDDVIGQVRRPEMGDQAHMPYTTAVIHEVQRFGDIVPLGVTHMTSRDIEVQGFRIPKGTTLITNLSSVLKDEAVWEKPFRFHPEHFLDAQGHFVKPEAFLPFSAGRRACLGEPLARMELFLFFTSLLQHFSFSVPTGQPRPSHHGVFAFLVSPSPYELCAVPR

Rattus norvegicus [10] = species on record: Rattus norvegicus; test: Plasma concentration in Lewis rat at ED50; format: ADME, organism-based; conditions: in vivo
[11] = Ratio of drug level in brain to plasma in Lewis rat; format: ADME; conditions: read-out: BPR
[12] = Protein binding in rat plasma by ultrafiltration method; conditions: read-out: PPB (converted)
[13] = target: RAF proto-oncogene serine/threonine-protein kinase (Homo sapiens) (UniProt P04049); test: Inhibition of c-Raf at 1.5 uM; values are per cent of control
Chain of RAF proto-oncogene serine/threonine-protein kinase (Homo sapiens) (P04049 whole entry): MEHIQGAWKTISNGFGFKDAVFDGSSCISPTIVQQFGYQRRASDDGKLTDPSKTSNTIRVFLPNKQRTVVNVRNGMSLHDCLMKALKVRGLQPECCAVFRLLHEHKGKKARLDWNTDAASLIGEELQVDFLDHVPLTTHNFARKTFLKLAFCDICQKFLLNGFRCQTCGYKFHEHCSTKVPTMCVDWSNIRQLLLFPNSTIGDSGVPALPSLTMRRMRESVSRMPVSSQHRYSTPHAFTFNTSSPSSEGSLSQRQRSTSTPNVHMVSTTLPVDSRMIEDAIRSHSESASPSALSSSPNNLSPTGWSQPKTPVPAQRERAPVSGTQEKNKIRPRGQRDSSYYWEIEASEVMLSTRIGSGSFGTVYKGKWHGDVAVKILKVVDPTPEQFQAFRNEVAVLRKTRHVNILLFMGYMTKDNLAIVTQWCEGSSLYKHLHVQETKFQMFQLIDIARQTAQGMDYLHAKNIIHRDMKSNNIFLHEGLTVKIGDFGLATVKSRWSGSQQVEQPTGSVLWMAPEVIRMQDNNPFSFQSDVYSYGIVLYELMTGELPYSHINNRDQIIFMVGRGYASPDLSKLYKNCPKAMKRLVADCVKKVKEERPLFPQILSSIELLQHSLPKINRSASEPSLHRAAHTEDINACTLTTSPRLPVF

Rattus norvegicus [14] = test: Inhibition of LPS-induced TNFalpha production in po dosed Lewis rat administered 60 mins prior to LPS challenge measured after 90 mins by ELISA
Rattus norvegicus [15] = test: Inhibition of LPS-induced TNFalpha production in Lewis rat at 0.1 mg/kg, po administered 60 mins prior to LPS challenge measured after 90 mins by ELISA
Rattus norvegicus [16] = test: Inhibition of LPS-induced TNFalpha production in Lewis rat at 0.3 mg/kg, po administered 60 mins prior to LPS challenge measured after 90 mins by ELISA
Rattus norvegicus [17] = test: Inhibition of LPS-induced TNFalpha production in Lewis rat at 0.01 mg/kg, po administered 60 mins prior to LPS challenge measured after 90 mins by ELISA
Rattus norvegicus [18] = test: Inhibition of LPS-induced TNFalpha production in Lewis rat at 0.03 mg/kg, po administered 60 mins prior to LPS challenge measured after 90 mins by ELISA

SMILES	IC50 [1] [nM]	IC50 (THP-1) [nM]	IC50 (Blood) [nM]	clearance [5] [mL/min/kg]	Vd [6] [L/kg]	half-life [7] [h]	AUC(0-inf) [8] [ng·h/mL]	bioavailability [9] [%]	further results
Cc1ccc(C(=O)O)cc1Nc1cc(=O)n(C)c2c1cnn2-c1ccc(F)cc1F	> 1000	> 2500	> 2500	–	–	–	–	–	–
Cn1c(=O)cc(Oc2cc(C(=O)NC3CC3)ccc2Cl)c2cnn(-c3cc(F)ccc3F)c21	3.3	14	79	–	–	–	–	–	solubility [2]: 24.8 µg/mL (≈ 52.7 µM); solubility [3]: 14.7 µg/mL (≈ 31.2 µM); solubility [4]: 49 µg/mL (≈ 104 µM)
CCn1c(=O)cc(Oc2cc(C(=O)NC3CC3)ccc2C)c2cnn(-c3ccc(F)cc3)c21	4	1.8	13	4.5	1.1	3.2	1500	41	–
Cn1c(=O)cc(Nc2ccc(F)cc2F)c2cnn(-c3ccc(F)cc3F)c21	> 1000	937	> 2500	–	–	–	–	–	–
Cn1c(=O)cc(Nc2cc(C(=O)NC3CC3)ccc2Cl)c2cnn(-c3cc(F)ccc3F)c21	1.1	1.1	1.9	8.67	1.2	2.1	2160	56	solubility [2]: 28.6 µg/mL (≈ 60.9 µM); solubility [3]: 24.9 µg/mL (≈ 53 µM); solubility [4]: 35.2 µg/mL (≈ 74.9 µM)
Cn1c(=O)cc(Nc2cc(C(=O)NC3CC3)ccc2F)c2cnn(-c3ccc(F)cc3F)c21	13	6.7	19	–	–	–	–	–	–
Cn1c(=O)cc(Nc2cc(C(=O)NC3CC3)ccc2F)c2cnn(-c3c(F)cccc3F)c21	1.9	3.2	8.2	–	–	–	–	–	–
Cn1c(=O)cc(Nc2cc(C(=O)NC3CC3)ccc2Cl)c2cnn(-c3ccc(F)cc3F)c21	–	0.44	1.1	6.17	1.2	3.8	4610	81	IC50 (Cytochrome P450 2C9): 8400 nM; IC50 (Cytochrome P450 2C19): 16000 nM; IC50 (Cytochrome P450 2D6): 22700 nM; Cp (Rattus norvegicus [10]): 0.9 ng/mL; Kp [11]: 0.06; solubility [2]: 67.1 µg/mL (≈ 143 µM); solubility [3]: 60.6 µg/mL (≈ 129 µM); solubility [4]: 81.7 µg/mL (≈ 174 µM); fraction unbound [12]: 0.02; residual activity [13]: 75%; ED50 (Rattus norvegicus [14]): 0.05 mg/kg; inhibition in vivo at 0.1 mg/kg (Rattus norvegicus [15]): 83.9%; inhibition in vivo at 0.3 mg/kg (Rattus norvegicus [16]): 98.4%; inhibition in vivo at 0.01 mg/kg (Rattus norvegicus [17]): 21.6%; inhibition in vivo at 0.03 mg/kg (Rattus norvegicus [18]): 22.6%
Cc1ccc(C(=O)NC2CC2)cc1Oc1cc(=O)n(C)c2c1cnn2-c1ccc(F)cc1F	7.8	3.5	16	–	–	–	–	–	solubility [2]: 5.7 µg/mL (≈ 12.7 µM); solubility [3]: 5.3 µg/mL (≈ 11.8 µM); solubility [4]: 12.2 µg/mL (≈ 27.1 µM)
CCn1c(=O)cc(Nc2cc(C(=O)NC3CC3)ccc2Cl)c2cnn(-c3ccc(F)cc3F)c21	1.1	0.67	1.3	7	1.5	3.4	776	16	–
CONC(=O)c1ccc(C)c(Nc2cc(=O)n(C)c3c2cnn3-c2ccc(F)cc2F)c1	1.1	1.1	1.4	43.3	1.7	3.3	120	15	–
Cn1c(=O)cc(Nc2cc(C(=O)NC3CC3)ccc2Cl)c2cnn(-c3c(F)cccc3F)c21	1.1	0.62	1.5	21.7	1.9	3.4	139	9	–
Cc1ccc(C(=O)NC2CC2)cc1Nc1cc(=O)n(C)c2c1cnn2-c1cccc(F)c1	3.3	1.3	1.7	–	–	–	–	–	–
Cc1ccc(C(N)=O)cc1Nc1cc(=O)n(C)c2c1cnn2-c1cc(F)ccc1F	3.7	7.5	7.1	–	–	–	–	–	–
Cc1ccc(C(=O)NC2CC2)cc1Nc1cc(=O)n(C)c2c1cnn2-c1c(F)cccc1F	1.9	0.87	1.3	14.7	1.2	2.8	273	12	–
Cc1ccc(C(=O)NC2CC2)cc1Nc1cc(=O)n(C)c2c1cnn2-c1ccc(F)cc1F	–	1	2.4	–	–	–	–	–	–
Cc1ccc(C(N)=O)cc1Nc1cc(=O)n(C)c2c1cnn2-c1ccc(F)cc1F	2.6	1.9	3.4	–	–	–	–	–	–
Cn1c(=O)cc(NC2CCOCC2)c2cnn(-c3cccc(F)c3)c21	> 1000	> 2500	> 2500	–	–	–	–	–	–
Cn1c(=O)cc(Nc2ccc(F)cc2)c2cnn(-c3c(F)cccc3F)c21	> 1000	546	> 833	–	–	–	–	–	–
Cc1ccc(C(=O)NC(C)(C)C)cc1Nc1cc(=O)n(C)c2c1cnn2-c1ccc(F)cc1F	269	65	204	–	–	–	–	–	–
Cc1ccc(C(=O)NC2CC2)cc1Oc1cc(=O)n(C)c2c1cnn2-c1cc(F)ccc1F	6.1	5	16	–	–	–	–	–	–
Cc1ccc(C(=O)NC2CC2)cc1Oc1cc(=O)n(C)c2c1cnn2-c1c(F)cccc1F	1.4	1	2.6	10.5	1.3	2.3	244	7	–
Cc1ccc(C(=O)NC2CC2)cc1Oc1cc(=O)n(C)c2c1cnn2-c1cccc(F)c1	8.5	12	29	–	–	–	–	–	–
Cc1ccc(C(=O)NC2CC2)cc1Nc1cc(=O)n(C)c2c1cnn2-c1cc(F)ccc1F	2.9	1	2.5	–	–	–	–	–	–
Cc1ccncc1Nc1cc(=O)n(C)c2c1cnn2-c1cc(F)ccc1F	444	208	403	–	–	–	–	–	–
CCn1c(=O)cc(Nc2cc(C(=O)NC3CC3)ccc2C)c2cnn(-c3ccc(F)cc3)c21	4	1.1	1.9	–	–	–	–	–	–
CCn1c(=O)cc(Nc2cc(C(=O)NC3CC3)ccc2Cl)c2cnn(-c3ccc(F)cc3)c21	1.2	1	0.93	6.83	1.8	3.7	2290	45	–
